# Screens from PubChem BioAssay.
# ROMK mod: modulators of human ROMK potassium channel | Tet-inducible ROMK, thallium flux fluorescence; actives lie on both sides | P48048 | actives 2% (n = 130,000) | B-score at 10 µM | AID 1918;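 active means signal ratio slope over the read window, or its plate-corrected B-score, at least 3 SD from the plate mean, either direction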;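 further: B-score of the F/F0 ratio slope over 7 to 12 s after thallium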
# Target sequence (P48048 whole entry, looked up): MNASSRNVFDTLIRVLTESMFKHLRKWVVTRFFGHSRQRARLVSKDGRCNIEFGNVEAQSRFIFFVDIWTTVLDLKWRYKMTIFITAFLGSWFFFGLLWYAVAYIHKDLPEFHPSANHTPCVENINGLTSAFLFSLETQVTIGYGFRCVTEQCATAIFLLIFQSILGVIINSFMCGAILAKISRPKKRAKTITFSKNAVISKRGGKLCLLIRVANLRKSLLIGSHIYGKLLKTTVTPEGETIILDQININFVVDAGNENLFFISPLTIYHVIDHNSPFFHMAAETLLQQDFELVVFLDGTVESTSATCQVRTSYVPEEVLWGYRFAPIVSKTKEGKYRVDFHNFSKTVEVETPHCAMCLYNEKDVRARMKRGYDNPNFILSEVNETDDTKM
# bCat nuc transl: alters nuclear translocation of beta-catenin in HeLa cells | nuclear translocation activity, % at 5 µM | immunofluorescence imaging | actives 0.3% (n = 190,000);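 active means nuclear translocation activity above 50% at 5 µM, with a well cell count of 50 or more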;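 further: per-cell ratio of nuclear to cytoplasmic median beta-catenin stain intensity; plate controls were DMSO negative control for no effect and GSK-3 inhibitor IX positive control for full effect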
#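 test system = HeLa cells, endogenous beta-catenin | dosing = single 5 µM dose plus 0.02–20 µM confirmation series | times = compound treatment 24 h, 37°C, 5% CO2 | technique = beta-catenin immunofluorescence imaging with DAPI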
# MT stabilize HCS: microtubule stabilization, imaging screen | % tubulin-high responders, % at 10 µM | HeLa tubulin immunostaining HCS, 24 h; share of cells brighter than vehicle mean+2SD | AID 2205 | actives 0.83% (n = 200,000);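 active means plate Z-score above 3 for both tubulin-high and condensed-nucleus cell shares, with cell loss under 80%, at 10 µM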;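 further: anti alpha tubulin signal scored within the nucleus-defined area of each cell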
# * = called active by the depositor; i = inactive; · = no result shown. Hits are enriched below; roughly 1.9% of the tested compounds scored in any of these assays.
SMILES,ROMK mod,bCat nuc transl,MT stabilize HCS
COCCNC(=O)CCC(=O)NNc1nc2ccccc2c2nc(-c3ccccc3)nn12,·,0.2,5.2
O=C(c1cc(Cl)ccc1[N+](=O)[O-])N1CCc2ccccc2C1,-1.94,-0.8,0.9
CCOC(=O)N1CCN(c2nc(C)c3c(n2)CC(C)CC3=O)CC1 (centres undefined),-0.258,-2.2,1.4
CCOc1ccccc1C1CC(=O)Nc2cc3c(cc21)OCO3 (centres undefined),2,1.6,29.3*
CC(C)(C)NCC(O)COc1c(F)cc(Br)cc1F (centres undefined),-1.52,0.5,1.8
CCOc1ccccc1NC(=S)NCCc1ccccc1,0.383,3.1,1.7
CCC(=O)Nc1ccc2c(c1)ncn2C,0.183,0.6,1.1
CCOC(=O)c1ccc(-c2ccc(C3Nc4ccccc4C(=O)N3O)o2)cc1 (centres undefined),-3.77*,4.7,1.8
OC[C@@H]1CCCN1Cc1cn(-c2ccccc2)nc1-c1ccc2c(c1)OCO2,-1.12,6.0,1.5
CCN(Cc1ccccc1)c1ccc(/C=C(\C#N)c2ccccn2)cc1,·,-0.7,4.0
COCc1cc(/C=N\NC(=O)c2ccc(Cl)cc2)ccc1OC,0.107,0.7,1.7
CCOc1ccc(N(CC(=O)Nc2ccccc2C)S(=O)(=O)c2c(C)noc2C)cc1,·,68.5*,14.9*
CCc1nnc(NC(=O)CSc2nnc(Cc3ccccc3)n2-c2ccccc2)s1,·,-4.7,5.5
O=C(Nc1cccnc1)c1cc(-c2ccc(Br)cc2)on1,·,-0.1,5.1
COc1ccc(-c2cn3nc4c(nc3n2)CCCC4)cc1,-3.16*,·,1.5
COCCNC(=O)C(=O)NNC(=O)CCc1ccccc1,0.00534,-1.3,3.6
O=C1CCC(CCC(=O)N2CCCC(C(=O)c3ccc4c5c(cccc35)CC4)C2)=NN1 (centres undefined),-0.754,-0.8,4.3
O=C(O)CC/C(=C\c1cc([N+](=O)[O-])ccc1Cl)c1nc2ccccc2s1,·,-0.2,3.1
CCC(CC)c1nc(C#N)c(NCc2ccccc2)o1,·,4.3,15.3*
CCc1ccnc(NS(=O)(=O)c2ccc3c(c2)CCO3)c1,·,-1.9,·
CCCC(c1nnnn1Cc1ccc(F)cc1)N1CCN(C)CC1 (centres undefined),1.02,-0.4,3.1
O=C(Nc1ccc([N+](=O)[O-])cn1)c1ccc(Br)o1,0.882,-1.1,2.4
CCOC(=O)/C=c1\s/c(=C\c2ccc(C(=O)OC)cc2)c(=O)n1CC(=O)Nc1ccccc1,-0.512,0.2,4.1
COc1ccc(CN2CCC(C(=O)N(C)CCc3ccc(OC)c(OC)c3)CC2)c(OC)c1,·,-0.1,2.7
Cc1cc(C)n(-c2ccc(Cl)c(C(=O)Nc3cc(C(F)(F)F)ccc3Cl)n2)n1,·,1.8,4.4
SMILES,ROMK mod,bCat nuc transl,MT stabilize HCS
COc1cccc(-c2cc(=O)c3cc(NC(=O)c4ccc(Cl)cc4)ccc3[nH]2)c1,1.87,-0.1,25.7*
Cn1c(/C(C#N)=C/c2ccc(O)cc2)nc2ccccc21,·,0.6,·
COc1ccc(NC(=O)c2sc3nc(Cc4ccccc4)cc(C(F)(F)F)c3c2N)cc1OC,·,-1.4,i
Cc1ccccc1C1CC(=O)NC2=C1C(=O)CCC2 (centres undefined),0.691,·,2.0
CNC(=O)C(=O)NCCCN1CCOCC1,0.00217,0.5,1.1
Nc1cc2c(cc1C(=O)c1cccc(Br)c1)OCCO2,0.0113,-0.5,15.7*
O=C(OCC#CCSc1nnc(-c2cccc3ccccc23)o1)c1cccs1,-1.18,-3.1,3.5
CCC(=NCCc1c(C)[nH]c2ccc(C)cc12)C1=C(O)CC(c2ccccc2)CC1=O (centres undefined),1.99,135.3*,15.5*
O=C1CCC(C(=O)N2CCCC(C(=O)c3ccc4c5c(cccc35)CC4)C2)=NN1 (centres undefined),0.006,-1.2,32.6*
COc1ccc(-n2cc(CNCc3cccnc3)c(-c3cccc(F)c3)n2)cc1,-3.2,-2.9,3.9
CCOC(=O)c1c(NC(=O)C2CCCO2)sc(C(N)=O)c1C (centres undefined),-0.94,1.1,3.0
CCOC(=O)C1(Cc2cccc(Cl)c2)CCCN(C(=O)C2CC2)C1 (centres undefined),·,-2.4,3.7
CSCCOC(=O)c1[nH]c2c(c1C)C(=O)CC(c1ccco1)C2 (centres undefined),·,92.4*,7.9
COc1ccc2c(c1)c(=O)c(C(=O)c1ccccc1)cn2Cc1ccccc1,-0.0964,-0.7,17.1*
Clc1nc(Nc2ccc(N3CCOCC3)cc2)c2ccccc2n1,-0.932,0.1,1.6
CCOc1ccc(-c2[nH]ncc2Oc2ccccc2OC)c(O)c1,0.974,5.7,2.8
COc1ccc(OC2C(=O)N(Cc3ccc4c(c3)OCO4)C2c2sccc2C)cc1 (centres undefined),·,-0.5,2.7
O=C(Nc1cccc([N+](=O)[O-])c1)C1CC(=O)N(C2CCCCC2)C1 (centres undefined),0.0827,2.4,3.2
Cn1cc(C(=O)c2ccc(Cl)cc2)cc1-c1nc2ccccc2n1C,·,-0.5,0.6
CCc1nnc2n1N=C(c1ccc(OC)cc1)CS2,1.1,25.6,18.6
O=C(CSc1nnc(CNc2ccc(F)cc2)o1)c1ccccc1,-0.771,-0.4,3.6
COc1ccccc1C(=O)NCCC(=O)N1CC(=O)Nc2ccccc21,0.529,·,4.8
O=C(Nc1cccnc1)c1cc(-c2ccccc2)on1,3.5*,-1.7,3.5
CCCCN(C)C(=O)c1nc2ccccn2c1CN1CCN(C(=O)c2cccs2)CC1,0.38,-1.0,2.3
Cc1ccc(Nc2cc(=O)oc3ccccc23)c(C)c1,0.0262,0.9,26.8*
SMILES,ROMK mod,bCat nuc transl,MT stabilize HCS
COc1ccc(-c2cc(C(=O)c3c(N)n(C)c(=O)n(C)c3=O)c3ccccc3n2)cc1OC,0.0489,1.9,2.6
CN(C)CCN(C(=O)/C=C/c1cccs1)c1nc2c(F)cc(F)cc2s1,·,·,21.3*
Cc1cc(C(=O)N/N=C/c2ccccc2Br)no1,3.09*,-0.2,3.5
Cc1ccccc1Cc1c(C)nc2c(C(=O)N3CCN(Cc4ccc5c(c4)OCO5)CC3)cnn2c1C,-5.29*,·,2.7
CCOC(=O)c1[nH]c2c(c1C)C(=O)CC(c1ccco1)C2 (centres undefined),·,117.9*,7.0
CCOc1cc(C(=O)N/N=C/C(Br)=C/c2ccccc2)cc(OCC)c1OCC,·,·,9.1*
COc1ccc(NC(=O)N(Cc2cc3cc(OC)ccc3[nH]c2=O)CC2CCCO2)cc1 (centres undefined),-0.42,-3.2,4.1
N#C/C(=C/c1ccc(-c2ccccc2)o1)c1nc(-c2cccs2)cs1,-5.34*,-1.8,3.7
CCOC(=O)/C(=C/c1ccc(N2CCC(c3ccccc3)=N2)cc1)C(C)=O,-3.38*,-2.1,4.2
CCOc1cc(C(=O)Nc2ncn[nH]2)cc(OCC)c1OCC,0.408,0.4,4.1
Cc1cc(=O)oc2cc(OCC3CC(c4ccc(Br)cc4)=NO3)ccc12 (centres undefined),·,0.2,20.4*
CCOc1ccccc1N1CCN(C(=O)c2ccccc2)CC1,·,·,2.4
CC(=O)Oc1c(C)cc(Cl)cc1C(=O)Nc1ccc([N+](=O)[O-])cc1Cl,-1.4,4.0,3.6
COc1ccc(CCn2c(C3CCCCC3)nc3c(c(=O)c4ccccc4n3C)c2=O)cc1,0.00664,50.7*,·
